# Neddyl block: inhibitors of human cullin neddylation | TR-FRET cullin neddylation, biochemical | calls only at 25 µM | actives 0.58% (n = 360,000); in the data active = inhibition above about 36%
# NR2E3 ag-1: human photoreceptor-specific nuclear receptor agonism. Q9Y5X4. CHO-S Gal4-NCOR/VP16-NR2E3 two-hybrid, luciferase. inhibition of corepressor binding, % at 3.98 µM. actives 0.35% (n = 360,000);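 active = inhibition above the mean of all tested compounds plus 3 SD, cut at about 70% in these data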;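 note: 0% = DMSO with NR2E3 transfected cells and 100% = cells lacking NR2E3 construct; higher means lower luciferase signal from less NR2E3 corepressor binding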
# Target sequence (Q9Y5X4 whole entry, looked up, the tested form may be a part): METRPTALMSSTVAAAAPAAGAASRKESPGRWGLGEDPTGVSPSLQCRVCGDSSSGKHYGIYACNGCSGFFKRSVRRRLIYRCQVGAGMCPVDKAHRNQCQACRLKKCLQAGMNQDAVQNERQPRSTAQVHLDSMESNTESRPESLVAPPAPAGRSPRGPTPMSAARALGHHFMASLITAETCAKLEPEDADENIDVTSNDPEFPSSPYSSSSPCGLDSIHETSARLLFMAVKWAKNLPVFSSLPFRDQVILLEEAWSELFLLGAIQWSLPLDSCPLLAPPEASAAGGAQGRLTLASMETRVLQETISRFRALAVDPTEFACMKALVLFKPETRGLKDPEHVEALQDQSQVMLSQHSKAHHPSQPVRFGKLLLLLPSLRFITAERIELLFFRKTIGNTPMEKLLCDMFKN
# NR2E3 ag-2: agonists of human nuclear receptor NR2E3 | actives 0.12% (n = 320,000) | GST-NR2E3/biotin-RetCOR TR-FRET, 1536-well | AID 2300 | inhibition of corepressor binding, % at 4.78 µM;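 active = percent inhibition above the cutoff of mean plus 3 SD of all tested compounds, set per screening campaign, cut at about 20% in these data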;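 note: 0% = DMSO wells and 100% = biotin wells as full block of FRET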
#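 system = GST-tagged NR2E3 plus biotinylated RetCOR corepressor | input = 1.35 nM GST-NR2E3 | also added = 7 nM biotin-RetCOR | schedule = 5 h incubation at 4 °C | measured by = TR-FRET with europium anti-GST and streptavidin-D2, 340 nm excitation | read-out = percent loss of FRET ratio relative to control wells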
# NR1D1 modulator: Rev-erb alpha (human) modulation; P20393; Rev-erbα–FITC-DNA binding, fluorescence polarization, 90 min; activity, % at 10 µM; actives 0.79% (n = 370,000);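 active = activity above about 14%, limit read from the data; passing the limit was not always enough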;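 note: 0% = DMSO wells with 35 nM protein and 100% = DMSO wells with 750 nM protein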
# PG9 Ab binder: binds the HIV-1 gp120 antibody PG9; actives 0.43% (n = 360,000); AID 624416; inhibition, % at 6.7 µM; TR-FRET gp120-PG9 antibody binding; in the data active = inhibition above about 8.5%
# PG9 binder conf: confirmation of small molecules binding HIV-1 gp120 antibody PG9; shares compounds with PG9 Ab binder; TR-FRET PG9 antibody binding, biochemical; inhibition, % at 6.7 µM; actives 90% (n = 1,500); in the data active = inhibition above about 9%
# PGV04 counter: PGV04 control antibody binding, counter-screen; shares compounds with PG9 Ab binder; TR-FRET PGV04 antibody-gp120 binding, biochemical; inhibition, % at 6.7 µM; actives 95% (n = 1,500); in the data active = inhibition above about 9.5%
# PG9 bind DR: small molecules binding HIV-1 gp120 antibody PG9; shares compounds with PG9 Ab binder; TR-FRET PG9 antibody-gp120 binding inhibition; IC50, µM; 95 tested, under 10 active; AID 651848; in the data active = IC50 below about 10 µM
# PGV04 binding DR: counter-screen for PG9 binders: binding to control antibody PGV04; shares compounds with PG9 Ab binder; TR-FRET binding to control antibody PGV04; IC50, µM; actives 20% (n = 95); AID 651937
# PG126 binding DR: counter-screen for PG9 binders: binding to control antibody PG126; IC50, µM; TR-FRET binding to antibody PG126, counterscreen; shares compounds with PG9 Ab binder; actives 20% (n = 95)
# * hit, by the source's call; i = inactive; x = no result shown. An excerpt weighted towards active compounds, which were near 2% of everything screened. Cut-off read from the data, not from the text of the source, unless noted: active = IC50 below about 9 µM; inactive = the rest.
SMILES,Neddyl block,NR2E3 ag-1,NR2E3 ag-2,NR1D1 modulator,PG9 Ab binder,PG9 binder conf,PGV04 counter,others
COc1cc(OC)cc(-c2c(Sc3ccccc3)c3cc(-c4ccc(OC)c(OC)c4)ccc3n2C)c1,i,-4,x,14,19*,34*,19*,PG9 bind DR=i;PGV04 binding DR=i;PG126 binding DR=i
COC(=O)C1CN(C2CCCC2)CCS(=O)(=O)N1Cc1ccccc1 (centres undefined),x,x,x,-4,x,x,x,
Cc1ccc(S(=O)(=O)N2CCN(C(=O)CCc3c[nH]c4ccccc34)CC2)c(C)c1,i,20,0,7,2,x,x,
CCn1ncc(Cl)c1C(=O)Nc1ccc2c(c1)CCC2,i,-51,4,-3,2,x,x,
COc1cccc(C(=O)OCC(=O)N2CCc3ccccc3C2)c1,i,-50,x,-4,2,x,x,
O=C1Cc2c([nH]c3ccc(Br)cc23)-c2ccccc2N1,i,8,x,-8,11*,16*,22*,
COc1ccc(-n2c(SCC(=O)Nc3ccc(S(=O)(=O)Nc4nccs4)cc3)nnc2-c2ccccc2)cc1,x,x,x,-7,x,x,x,
Cc1cc(NS(=O)(=O)c2ccc(NC(=O)Cc3ccc(Cl)c(Cl)c3)cc2)on1,x,x,x,2,x,x,x,
O=C(Nc1ccc(Br)cc1F)c1nc[nH]c1C(=O)N1CCc2ccccc2C1,i,10,x,5,7,x,x,
CCOc1ccc(/C(O)=C2/C(=O)C(=O)N(c3ccccn3)C2c2ccc(F)cc2)c(C)c1 (centres undefined),i,-22,8,3,10*,18*,24*,
CCNC(=S)N1CCN(c2ccc([N+](=O)[O-])cc2)CC1,i,7,-3,6,-2,x,x,
CCOC(=O)N(C)C[C@@H]1OCc2cnnn2CCCC(=O)N([C@H](C)CO)C[C@H]1C,i,-19,x,0,-1,x,x,
CCc1cc2c(SCC(=O)Nc3cc(C)on3)ncnc2s1,i,-37,0,12,22*,32*,48*,
Cc1cc(=O)oc2cc(NC(=O)C3COc4ccccc4O3)ccc12 (centres undefined),i,-36,8,11,16*,39*,33*,PG9 bind DR=>67;PGV04 binding DR=i;PG126 binding DR=i
CS(=O)(=O)c1ccccc1-c1nc(-c2ccc(C(F)(F)F)cc2)no1,i,-34,0,5,-3,x,x,
CC(=O)Nc1cccc(NC(=O)NC2CC(=O)N(c3ccc4c(c3)OCCO4)C2)c1 (centres undefined),i,-17,x,4,0,x,x,
O=c1[nH]c2cc(O)ccc2c2ccccc12,i,-10,x,-3,37*,38*,47*,
O=C(Nc1ccc(Br)cc1F)c1ccncc1,i,-18,1,-3,1,x,x,
N=c1c(C(=O)NCCN2CCOCC2)cc2c(=O)n3ccccc3nc2n1CCc1ccccc1,x,-37,-1,7,-1,x,x,
c1ccc2cc(Cn3ccc4ccc(-c5ccc6cc[nH]c6c5)cc43)ccc2c1,x,x,x,7,x,x,x,
CC(=O)Nc1nc2ncccn2c1-c1ccc(F)c(F)c1,x,x,x,3,x,x,x,
C=CCN1C(=O)[C@@H](CC(=O)NCc2cccc(C(F)(F)F)c2)[C@]2(C(=O)OCC)CCCCC/C=C/12,x,x,x,0,x,x,x,
COC(=O)Nc1nc(-c2ccccc2)c(C(=O)c2ccccc2)s1,i,23,0,19,20*,19*,19*,PG9 bind DR=>67;PGV04 binding DR=i;PG126 binding DR=i
CCCCCCn1cc(CN2CC(N(C)CCC)CS2(=O)=O)nn1 (centres undefined),i,10,x,0,-3,x,x,
O=C(COC(=O)c1ccccc1Cl)NCc1cccs1,i,0,x,1,-1,x,x,
SMILES,Neddyl block,NR2E3 ag-1,NR2E3 ag-2,NR1D1 modulator,PG9 Ab binder,PG9 binder conf,PGV04 counter,others
Cc1ccc(C(=O)C2=C(O)C(=O)N(CCCN3CCOCC3)C23C(=O)N(C)c2ccccc23)o1 (centres undefined),i,5,8,-5,9.1*,19*,23*,
Cc1cccc(NC(=O)c2cnn3ccccc23)c1C,i,-80,-1,-3,11*,1,4,
Cc1onc(-c2c(F)cccc2Cl)c1C(=O)Nc1nnc(-c2ccccc2)s1,i,-10,3,-1,9.6*,15*,23*,
COc1ccc(OC)c(S(=O)(=O)Nc2ccc(C(C)=O)cc2)c1,i,-3,0,-2,8.6*,21*,19*,PG9 bind DR=>67;PGV04 binding DR=>67;PG126 binding DR=>67
O=C(Cn1c(=O)c2cccn2c2ccccc21)NCCc1ccccc1,i,15,10,7,11*,19*,27*,
COc1cccc(S(=O)(=O)N(C)C[C@@H]2OCc3cnnn3CCCC(=O)N([C@H](C)CO)C[C@@H]2C)c1,i,2,x,-8,0,x,x,
COc1ccc2cc(Br)ccc2c1CC(=O)NC(C)C,i,10,6,-4,11*,12*,16*,
C=CCn1c(SCC(=O)Nc2ccc(-c3nc4ccc(C)cc4s3)cc2)nnc1-c1ccccc1,x,-165,-308,20,9.6*,13*,27*,
O=C(OCC#CCSc1nnc(-c2cccc3ccccc23)o1)c1ccccc1,x,x,x,2,x,x,x,
COC(=O)c1ccc2nc(-c3ccc(F)cc3)c(Cc3ccccc3)n2c1,i,-31,x,2,0,x,x,
COc1ccccc1NC(=O)c1ccc(-c2ccc(Br)cc2)o1,i,-14,5,7,2,x,x,
O=C(O)CCCC(=O)N1CCN(c2nc(-c3ccccc3Cl)c3cc(Br)ccc3n2)CC1,i,-30,2,-4,17*,23*,34*,
CC1CCN(CCCn2c(=S)[nH]c3c(sc4ccccc43)c2=O)CC1,i,-32,1,-4,15*,9.7*,9.4*,PG9 bind DR=i;PGV04 binding DR=i;PG126 binding DR=i
CCN(CCCNC(=O)CCn1c(=S)[nH]c2cc3c(cc2c1=O)OCO3)c1cccc(C)c1,i,13,3,-1,10*,12*,14*,
COc1ccc(CCCc2nnc(SCC(=O)Nc3cc(C)c(C)cc3Br)o2)cc1,i,-25,-1,0,-3,x,x,

# Source: PubChem BioAssay (several laboratories)
